Source: ChEMBL document CHEMBL2203161 (Bioorg Med Chem, 2012)
One block for each compound: values may come before it. Activity calls are given as the source filed them. No cut-off for these calls is given here.

Key:
[1] = target: T1, Probable linoleate 9S-lipoxygenase 5 (Solanum tuberosum) (UniProt Q43191); test: Inhibition of potato 5-lipoxygenase assessed as residual activity preincubated for 10 mins measured by real-time spectrophotometric analysis
T1 sequence (whole entry): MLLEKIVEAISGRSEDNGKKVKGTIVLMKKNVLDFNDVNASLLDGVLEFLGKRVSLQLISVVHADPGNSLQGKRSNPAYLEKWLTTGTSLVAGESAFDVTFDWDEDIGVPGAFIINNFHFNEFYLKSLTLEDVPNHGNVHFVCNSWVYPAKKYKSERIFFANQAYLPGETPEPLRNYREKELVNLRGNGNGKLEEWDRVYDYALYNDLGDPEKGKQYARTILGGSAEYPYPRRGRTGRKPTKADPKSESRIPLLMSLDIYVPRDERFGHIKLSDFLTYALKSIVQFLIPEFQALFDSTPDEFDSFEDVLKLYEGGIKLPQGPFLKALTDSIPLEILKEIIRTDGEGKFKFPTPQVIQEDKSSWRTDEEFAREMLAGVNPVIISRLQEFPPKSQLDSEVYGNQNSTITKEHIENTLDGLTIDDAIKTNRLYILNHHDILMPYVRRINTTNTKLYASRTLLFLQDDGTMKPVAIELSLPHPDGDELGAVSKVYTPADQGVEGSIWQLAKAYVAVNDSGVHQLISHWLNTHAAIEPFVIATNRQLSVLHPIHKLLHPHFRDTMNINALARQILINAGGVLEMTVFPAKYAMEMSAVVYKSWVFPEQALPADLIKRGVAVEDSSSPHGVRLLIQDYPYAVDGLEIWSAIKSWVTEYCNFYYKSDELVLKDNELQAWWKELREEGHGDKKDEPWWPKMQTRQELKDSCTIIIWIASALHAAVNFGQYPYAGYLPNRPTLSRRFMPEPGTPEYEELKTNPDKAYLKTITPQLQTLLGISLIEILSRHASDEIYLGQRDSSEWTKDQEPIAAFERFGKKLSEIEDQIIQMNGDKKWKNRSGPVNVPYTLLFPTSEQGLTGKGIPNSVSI
Summary of the method: (§1)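 Single-concentration screen against soybean LOX-1 and potato 5-LOX. Enzyme preincubated 10 min with 50 µM compound. Formation of conjugated diene 13-HPOD from linoleic acid followed spectrophotometrically in real time. Residual activity given as percent of blank without inhibitor. Average of three independent experiments with standard deviations.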

[2] = target: T2, Seed linoleate 13S-lipoxygenase-1 (Glycine max, UniProt P08170); test: Inhibition of soybean lipoxygenase-1 assessed as inhibition constant for enzyme-inhibitor complex by Lineweaver-Burk plot
T2 sequence (P08170 whole entry): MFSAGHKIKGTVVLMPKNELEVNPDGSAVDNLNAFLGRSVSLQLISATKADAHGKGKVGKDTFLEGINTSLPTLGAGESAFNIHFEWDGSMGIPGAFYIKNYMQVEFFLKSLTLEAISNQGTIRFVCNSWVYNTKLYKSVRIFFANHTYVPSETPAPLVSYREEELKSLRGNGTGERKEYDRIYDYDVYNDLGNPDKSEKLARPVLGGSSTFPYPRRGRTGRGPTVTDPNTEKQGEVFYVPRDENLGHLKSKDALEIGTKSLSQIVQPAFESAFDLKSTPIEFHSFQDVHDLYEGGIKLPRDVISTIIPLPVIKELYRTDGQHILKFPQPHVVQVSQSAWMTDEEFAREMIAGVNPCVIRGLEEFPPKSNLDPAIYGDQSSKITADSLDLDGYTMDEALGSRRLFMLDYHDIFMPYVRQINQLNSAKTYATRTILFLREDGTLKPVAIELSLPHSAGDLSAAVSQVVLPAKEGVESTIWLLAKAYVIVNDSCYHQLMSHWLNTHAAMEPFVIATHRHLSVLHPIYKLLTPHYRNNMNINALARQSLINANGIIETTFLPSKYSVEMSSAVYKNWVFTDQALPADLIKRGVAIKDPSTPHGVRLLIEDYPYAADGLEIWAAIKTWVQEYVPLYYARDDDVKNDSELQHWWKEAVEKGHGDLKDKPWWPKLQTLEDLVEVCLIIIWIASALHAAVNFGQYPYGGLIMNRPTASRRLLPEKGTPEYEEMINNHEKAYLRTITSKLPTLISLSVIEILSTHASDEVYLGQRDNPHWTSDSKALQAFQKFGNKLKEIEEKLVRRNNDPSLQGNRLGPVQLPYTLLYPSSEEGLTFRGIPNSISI
Summary of the method: (§2)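 SLO-1 conversion of linoleic acid monitored spectrophotometrically in 0.2 M borate buffer pH 9.0 with no inhibitor or after preincubation with 6 or 11 µM inhibitor. Vmax and Km (apparent) taken from Lineweaver–Burk intercepts. Ki (free enzyme) and K'i (substrate-bound enzyme) calculated with a mixed-inhibition model. n=3, ±S.D.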

[3] = target: T2, Seed linoleate 13S-lipoxygenase-1; test: Inhibition of soybean lipoxygenase-1 assessed as inhibition constant for enzyme-substrate-inhibitor complex by Lineweaver-Burk plot; summary of the method: as §2
[4] = Critical micelles concentration of the compound in 0.2 M borate buffer at pH 9; assay type: physicochemical
Summary of the method: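 Surface tension plotted against log concentration in 0.2 M borate buffer pH 9.0 at 19 °C (SLO-1 assay conditions). CMC read from the plot.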

[5] = target: T2, Seed linoleate 13S-lipoxygenase-1; test: Inhibition of soybean lipoxygenase-1 assessed as formation of 13-HPOD from linoleic acid preincubated for 10 mins measured by real-time spectrophotometric analysis
[6] = target: T1, Probable linoleate 9S-lipoxygenase 5 (Solanum tuberosum); test: Activation of potato 5-lipoxygenase assessed as increase in enzyme catalytic rate preincubated for 10 mins measured by real-time spectrophotometric analysis relative to untreated control
Summary of the method: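 Non-essential activation analysis of potato 5-LOX in 0.1 M phosphate buffer pH 6.3. Linoleic acid conversion read spectrophotometrically after preincubation with 0, 12.5, 25 or 50 µM activator. β, the change in catalytic constant, is taken from the re-plot of 1/Δintercept from Lineweaver–Burk plots. Three independent experiments.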

[7] = target: T1, Probable linoleate 9S-lipoxygenase 5 (Solanum tuberosum); test: Activation of potato 5-lipoxygenase assessed as binding constant for substrate bound enzyme preincubated for 10 mins measured by real-time spectrophotometric analysis by Lineweaver-Burk plot
Summary of the method: (§3)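 Potato 5-LOX kinetics: enzyme preincubated without activator or with activator at 12.5, 25 and 50 µM. Conjugated diene formation from linoleic acid followed spectrophotometrically in real time, in 0.1 M phosphate buffer pH 6.3. Lineweaver–Burk plots drawn. K_A, α and β derived from re-plots of 1/Δslope and 1/Δintercept using the non-essential activation equation. n=3, ±S.D.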

[8] = target: T1, Probable linoleate 9S-lipoxygenase 5 (Solanum tuberosum); test: Activation of potato 5-lipoxygenase assessed as increase in residual activity preincubated for 10 mins measured by real-time spectrophotometric analysis by Lineweaver-Burk plot; summary of the method: as §3
[9] = target: T1, Probable linoleate 9S-lipoxygenase 5 (Solanum tuberosum); test: Activation of potato 5-lipoxygenase assessed as residual activity at 50 uM preincubated for 10 mins measured by real-time spectrophotometric analysis relative to untreated control; summary of the method: as §1
[10] = target: T1, Probable linoleate 9S-lipoxygenase 5 (Solanum tuberosum); test: Activation of potato 5-lipoxygenase assessed as increase in residual activity preincubated for 10 mins measured by real-time spectrophotometric analysis
Summary of the method: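 Potato 5-LOX in 0.1 M phosphate buffer pH 6.3, preincubated with a range of activator concentrations or without compound (control). Formation of […] from linoleic acid monitored spectrophotometrically in real time. Activity expressed against control. Mean of three independent experiments ±S.D.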

[11] = Critical micelles concentration of the compound in 0.1 M phosphate buffer at pH 6.3; assay type: physicochemical
Summary of the method: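 Surface tension measured against log concentration in 0.1 M phosphate buffer pH 6.3 at 25 °C (potato 5-LOX assay conditions). CMC read from the plot.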

[12] = target: T3, Seed linoleate 13S-lipoxygenase-1 (Glycine max) (UniProt P08170); test: Inhibition of soybean lipoxygenase-1 assessed as formation of 13-HPOD from linoleic acid preincubated for 10 mins measured by real-time spectrophotometric analysis
T3 sequence (whole entry): T2 sequence (P08170 whole entry)

[13] = target: T1, Probable linoleate 9S-lipoxygenase 5 (Solanum tuberosum); conditions: 6 uM
[14] = target: T1, Probable linoleate 9S-lipoxygenase 5 (Solanum tuberosum); conditions: 50 uM

Compound: CCCCCCCc1ccc(CCc2cc(O)cc(O)c2C(=O)O)cc1
- inhibition [1]: inactive
- Ki [2]: 9.8 µM
- Ki [3]: 15.7 µM
- CMC [4]: 436 µM
- IC50 [5]: 11.1 µM

Compound: CCCCCCCCCCCCCCOc1cccc(O)c1C(=O)O
- fold change (FC) [6]: 1.4
- Ka [7]: 24 µM
- Ka [8]: 1.8 mM
- Activity [9]: Active
- fold change (FC) [9]: 3
- Activity [10]: Dose-dependent effect
- CMC [11]: 208 µM
- IC50 [5]: 55.4 µM

Compound: O=C(O)c1c(O)cccc1CCc1ccc2nc(-c3ccccc3)oc2c1
- inhibition [1]: inactive
- inhibition [12]: Active

Compound: CCCCCCCc1ccc(CCc2cccc(O)c2C(=O)O)cc1
- Activity [9]: Active
- fold change (FC) [9]: 3

Compound: O=C(O)c1c(O)cc(O)cc1CCc1ccc(Cc2nc3ccccc3o2)cc1
- inhibition [1]: inactive
- IC50 [5]: 58.5 µM

Now from value to compound:

- inhibition [1]: inactive
- inhibition [12]: Active
Compound: CCCCCCCCCCCCCCCc1cc(O)cc(O)c1C(=O)O

- CMC [4]: 390 µM
- inhibition [13]: 30%
- inhibition [14]: 50%
Compound: CCCCCCCCCCCCCCCc1cccc(O)c1C(=O)O [ANACARDIC ACID]

- inhibition [12]: inactive
Compound: CCCCCCCCCCCCCCCc1cccc(O)c1C(=O)OC
